The results in this text go back to ChEMBL document CHEMBL1221164, “Small molecules that delay S phase suppress a zebrafish bmyb mutant” (2005).

The term inhibition denotes the share of the control response that was lost under treatment.

Assay [1] is filed under the species Danio rerio. The assay can be described thus: Inhibition of B-myb-mediated mitotic deffects in zebrafish bmyb mutant embryo assessed as intra-Sphase and G2/M checkpoint inhibition in presence of 2 mM caffeine at 10 ug/ml. An outline of the steps:
(§1)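 crb embryos given 2 mM caffeine or none at 4 hpf. Thirty minutes later […] aphidicolin added, then incubated overnight to 24 hpf at 28.5 °C in E3 with 1% DMSO. Mitotic accumulation read by whole-mount phospho-histone H3 staining, with pH3-positive cells counted in the tail distal to the yolk extension.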

The species entered for assay [2] is Danio rerio. In words: Inhibition of B-myb-mediated mitotic deffects in zebrafish bmyb mutant embryo assessed as intra-Sphase and G2/M checkpoint inhibition at 10 ug/ml. Put shortly: as §1
The species named for assay [3] is Danio rerio. The assay can be described thus: Inhibition of B-myb-mediated mitotic deffects in zebrafish bmyb mutant crb embryos at 50 mM.
The species entered for assay [4] is Danio rerio. In words: Inhibition of B-myb-mediated mitotic deffects in zebrafish bmyb mutant crb embryos at 50 mM. An outline of the steps:
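crb heterozygote intercross embryos exposed from 4 hpf to 24 hpf at 28.5 °C in E3 with 1% DMSO (aphidicolin […]; hydroxyurea 50 mM). Fixed in 4% paraformaldehyde, whole-mount stained for phospho-histone H3 (Ser10), genotyped by RFLP. pH3-positive cells counted in the tail distal to the yolk extension, or mutant phenotype scored by eye.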

The target in assay [5] is T1, B-myb (Danio rerio) (UniProt Q4KMF7).
T1 sequence (whole entry): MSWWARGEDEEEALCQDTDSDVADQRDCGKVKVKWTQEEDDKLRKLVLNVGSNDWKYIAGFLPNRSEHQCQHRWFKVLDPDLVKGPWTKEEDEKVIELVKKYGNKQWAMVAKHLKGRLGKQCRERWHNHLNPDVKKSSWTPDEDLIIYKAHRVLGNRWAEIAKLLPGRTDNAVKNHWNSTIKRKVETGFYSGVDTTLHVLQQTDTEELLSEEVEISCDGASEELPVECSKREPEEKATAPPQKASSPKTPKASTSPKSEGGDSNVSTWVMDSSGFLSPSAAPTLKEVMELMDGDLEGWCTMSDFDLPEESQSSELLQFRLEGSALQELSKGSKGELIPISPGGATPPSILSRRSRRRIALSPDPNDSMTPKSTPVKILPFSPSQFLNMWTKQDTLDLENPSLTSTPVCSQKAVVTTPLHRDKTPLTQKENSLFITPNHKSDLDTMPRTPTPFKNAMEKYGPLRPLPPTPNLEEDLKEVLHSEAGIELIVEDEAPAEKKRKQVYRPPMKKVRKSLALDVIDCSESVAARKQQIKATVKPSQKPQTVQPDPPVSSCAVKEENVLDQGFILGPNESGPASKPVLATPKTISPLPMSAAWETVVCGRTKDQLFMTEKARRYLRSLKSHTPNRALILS
In words: Inhibition of B-myb-mediated mitotic deffects in wild-type zebrafish embryo assessed as accumulation of cells in early S phase at […] at 24 hrs post fertilization for 6 hrs by flow cytometry. An outline of the steps: (§2)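 Wild-type embryos exposed 24–30 hpf (6 h at 28.5 °C) to […] drug. Embryos disaggregated, immunostained for pH3 and DNA content measured by flow cytometry (G1/S/G2M fractions). For S-phase confirmation, embryos labelled with BrdU and incorporation read by whole-mount immunostaining and FACS.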

In assay [6] the target is T1, B-myb (Danio rerio). The assay can be described thus: Inhibition of B-myb-mediated mitotic deffects in wild-type zebrafish embryo assessed as accumulation of cells in early S phase at […] at 24 hrs post fertilization for 6 hrs by flow cytometry in presence of 10 mM BrdU. An outline of the steps: as §2
(In general: Flow cytometry measures light scatter and fluorescence of single cells or particles in a stream.)

The species named for assay [7] is Danio rerio. The assay can be described thus: Inhibition of B-myb-mediated mitotic deffects in zebrafish bmyb mutant crb embryos assessed as number of centrosomes in pH3 -positive cells at […] at 24 hrs post fertilization by pH3 and gamma tubulin staining. The assay is classed as cell-based. Put shortly:
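Centrosomes detected with a monoclonal anti-γ-tubulin antibody (1:1,000) in embryos treated overnight with […] drug.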

The target in assay [8] is T1, B-myb (Danio rerio). In words: Inhibition of B-myb mediated mitotic deffects in wild-type zebrafish assessed as suppression of polyploidy at […] at 24 hrs post fertilization […]. Put shortly: (§3)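 Control and treated embryos, […] overnight, disaggregated and DNA content (2n/4n/8n) measured by flow cytometry. Individual-embryo FACS used a cell-suspension aliquot for genotyping.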

Assay [9] is filed under the species Danio rerio. The assay can be described thus: Inhibition of B-myb-mediated mitotic deffects in zebrafish bmyb mutant crb embryos at […]. The following applies: TDE = time-dependent effect. Put shortly: (§4)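 crb heterozygote incrosses; embryos in E3 with 1% DMSO at 28.5 °C, compound added at 4 hpf and kept until 24 hpf ([…] except in dose-response). Fixed in 4% paraformaldehyde and whole-mount stained for serine-10-phosphorylated histone H3. All pH3-positive cells in the tail distal to the yolk extension counted, at least five embryos per condition. Embryos genotyped by RFLP. ED50 from dose-response.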

For assay [10], the species on record is Danio rerio. The assay can be described thus: Inhibition of B-myb-mediated mitotic deffects in zebrafish bmyb mutant crb embryos assessed as suppression of polyploidy at 8 mM at 24 hrs post fertilization by TUNEL assay. An outline of the steps:
as §3

Assay [11] addresses T1, B-myb (Danio rerio). The assay can be described thus: Inhibition of B-myb-mediated mitotic deffects in wild-type zebrafish assessed as number of centrosomes in pH3 -positive cells at […] at 24 hrs post fertilization by pH3 and […] staining. The assay is classed as cell-based.
The species named for assay [12] is Danio rerio. The assay can be described thus: Inhibition of B-myb-mediated mitotic deffects in zebrafish bmyb mutant crb embryos assessed as suppression of apoptosis at 8 mM at 24 hrs post fertilization by TUNEL assay. An outline of the steps: (§5)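 Embryos treated overnight (from 4 hpf) with […] drug, washed at 24 hpf. Apoptosis read by TUNEL staining at 24 hpf, and by brain opacity morphology at 30 hpf.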

For assay [13], the species on record is Danio rerio. The assay can be described thus: Inhibition of B-myb-mediated mitotic deffects in zebrafish bmyb mutant embryo assessed as increase in mitotic cells with condensed chromatin at 10 uM by pH3 and alpha tubulin staining. Type of assay: cell-based.
For assay [14], the species on record is Danio rerio. In words: Inhibition of B-myb-mediated mitotic deffects in zebrafish bmyb mutant crb embryos. An outline of the steps: as §4
The target of assay [15] is T1, B-myb (Danio rerio). In words: Inhibition of B-myb-mediated mitotic deffects in wild-type Zebrafish assessed as suppression of cells without spindles at […] at 24 hrs post fertilization by pH3 and alpha tubulin staining. Put shortly: (§6)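 Embryos treated overnight with […] drug, then double-stained for α-tubulin and pH3. Spindles counted in the body distal to the yolk ball. DAPI-stained cells with condensed chromatin counted manually in one field at the tail tip.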

Assay [16] is filed under the species Danio rerio. The assay can be described thus: Inhibition of B-myb-mediated mitotic deffects in zebrafish bmyb mutant crb embryos assessed as prometaphase arrest at 10 uM by pH3 and alpha tubulin staining.
The species entered for assay [17] is Danio rerio. In words: Inhibition of B-myb-mediated mitotic deffects in zebrafish bmyb mutant crb embryos assessed as reduction in abnormalities in mitotic spindle by pH3 and alpha tubulin staining. The following applies: concentration not given here. An outline of the steps:
as §6

Assay [18] can be described thus: Induction of S to M phase cell cycle progression in zebrafish bmyb mutant embryo cells assessed as Brdu incorporation. The assay is classed as functional, Danio rerio.
For assay [19], the target named is T1, B-myb (Danio rerio). In words: Inhibition of B-myb-mediated mitotic deffects in wild-type zebrafish assessed as increase in cyclin B1 mRNA expression. An outline of the steps: (§7)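 Wild-type and crb embryos treated with […] drug, then whole-mount in situ hybridization for cyclin B1.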
The species entered for assay [20] is Danio rerio. The assay can be described thus: Inhibition of B-myb-mediated mitotic deffects in zebrafish bmyb mutant crb embryos assessed as suppression of cells without spindles at 8 mM at 24 hrs post fertilization by pH3 and alpha tubulin staining. Put shortly:
as §6

The target of assay [21] is T1, B-myb (Danio rerio). The assay can be described thus: Inhibition of B-myb-mediated mitotic deffects in wild-type zebrafish assessed as suppression of apoptosis at […] at 24 hrs post fertilization by TUNEL assay. Put shortly:
as §5

The species named for assay [22] is Danio rerio. The assay can be described thus: Inhibition of B-myb-mediated mitotic deffects in zebrafish bmyb mutant crb embryos assessed as increase in cyclin B1 mRNA expression. An outline of the steps:
as §7

Active and inactive are the calls of the source. No cut-off for these calls is given here.

Turning to `C[C@@]1(CO)[C@H](O)CC[C@@]2(C)[C@H]1CC[C@H]1C[C@@H]3C[C@@]12CC[C@]3(O)CO`, the inhibition result in the assay filed under Danio rerio [1], in the assay listed under Danio rerio [2], in the assay listed under Danio rerio [3] and in the assay listed under Danio rerio [4] was “Active” in each case.
As for `NC(=O)NO`, the inhibition result in the assay filed under Danio rerio [3] and in the assay listed under Danio rerio [4] was “Active” each time.
On to `O=C(Nc1ncccc1O)C12CC3CC(CC(C3)C1)C2` [PERSYNTHAMIDE], for which the inhibition result on B-myb (Danio rerio) [5], on B-myb (Danio rerio) [6], in the assay filed under Danio rerio [7], at B-myb (Danio rerio) [8], in the assay filed under Danio rerio [10] and on B-myb (Danio rerio) [11] was “Active” throughout. For the same compound, the inhibition entry in the assay listed under Danio rerio [12], on B-myb (Danio rerio) [15], in the assay listed under Danio rerio [16], on B-myb (Danio rerio) [19], in the assay listed under Danio rerio [20] and on B-myb (Danio rerio) [21] was “Active” throughout. Besides, the inhibition result in the assay filed under Danio rerio [22] was “Active”. Further, the inhibition result in the assay listed under Danio rerio [9] is “tde”; in the assay listed under Danio rerio [17] it was 55%. In the assay listed under Danio rerio [13], the fold change (FC) stood at 4. Also, the ED50 in the assay listed under Danio rerio [14] was 5 µM. The Activity in assay [18] is 60%.
